Published values from different studies.
Protocols differ between the studies behind these lines.
SMARCA2: SWI/SNF-related matrix-associated actin-dependent regulator of chromatin subfamily A member 2 (SMARCA2, Homo sapiens, UniProt P51531)
MAST1: Microtubule-associated serine/threonine-protein kinase 1 (MAST1, Homo sapiens, UniProt Q9Y2H9)
PADI2: Protein-arginine deiminase type-2 (PADI2, Homo sapiens, UniProt Q9Y2J8)
BPTF: Nucleosome-remodeling factor subunit BPTF (BPTF, Homo sapiens, UniProt Q12830)

| Compound | target | assay | system | setting | quantity | result |
| --- | --- | --- | --- | --- | --- | --- |
| CC(=O)N[C@H]1CSSC[C@@H](C(=O)N[C@@H](Cc2c[nH]c3ccccc23)C(N)=O)NC(=O)[C@H](Cc2ccccc2)NC(=O)[C@H](CCCNC(=N)N)NC1=O | Melanocortin receptor 3 (MC3R, Homo sapiens, UniProt P41968) | cAMP, agonist | HEK293 | 3 min | Emax | 0% |
| CCC(C)/C=C1\CCn2c1nc(=O)c1c(Cl)cccc12 (centres unmarked) | SMARCA2 | thermal stability, DSF | – | 100 µM | ΔTm | 3.77 °C |
| COc1cc2ncnc3c2cc1OCCOCCOc1c(Cl)cccc1N3 | Epidermal growth factor receptor (EGFR, Homo sapiens, UniProt P00533, del746-750) | enzyme activity, inhibitor, radiometric | – | 1 µM | remaining activity | 15% |
| Cc1ccc(C(=O)Nc2ccc(CN3CCN(C)CC3)c(C(F)(F)F)c2)cc1C#Cc1cnc2cccnn12 | MAST1 | enzyme activity, inhibitor | – | 23.5 nM | remaining activity | 95% |
| Fc1cccc(-n2cnc3c(NCc4nc5c(F)c(F)ccc5[nH]4)nc(N4CCOCC4)nc32)c1 | MAST1 | binding, competition with immobilised ligand | – | 10 µM | binding vs control | 23% |
| CCC(/C=C1\CCn2c1nc(=O)c1cc(Cl)ccc12)CC | SMARCA2 | thermal stability, DSF | – | 100 µM | ΔTm | -0.49 °C |
| Oc1ccc(-c2nc(-c3ccncc3)c(-c3ccc(F)cc3)[nH]2)cc1 | SMARCA2 | thermal stability, DSF | – | 10 µM | ΔTm | 0.56 °C |
| N=C(CCl)NCCC[C@H](NC(=O)c1ccccc1)c1nn[nH]n1 | PADI2 | enzyme activity, inhibitor | – | – | kinact/KI | 14.5 M⁻¹ s⁻¹ |
| CCCOc1ccc(OC)c(F)c1C(=O)c1ccc(C(=O)N[C@@H]2CNC[C@H]2NC(=O)c2ccc3[nH]ncc3c2)cc1 | Tyrosine-protein kinase Blk (Blk, Mus musculus, UniProt P16277) | enzyme activity, inhibitor | – | 10 µM | remaining activity | 42% |
| CC(C)(C)n1nnc([C@H](CCCNC(=N)CCl)NC(=O)c2ccc(-c3ccccc3)cc2)n1 | PADI2 | enzyme activity, inhibitor | – | – | kinact/KI | 182 M⁻¹ s⁻¹ |
| Cc1cc2c(cc1N1C(=O)c3cccc4c(Cl)ccc(c34)C1=O)n(C)c(=O)n2C | BPTF | thermal stability, DSF | – | 10 µM | ΔTm | 0 °C |
| CCC(/C=C1\CCn2c1nc(=O)c1c(Cl)c(Cl)ccc12)CC | SMARCA2 | thermal stability, DSF | – | 100 µM | ΔTm | 2.86 °C |
| NS(=O)(=O)c1ccc(Nc2nc(-c3ccc(F)cc3)c3ccccc3n2)cc1 | BPTF | binding, competition with immobilised ligand | – | 1 µM | remaining binding | 63% |
| CC(C)(C)n1nnc([C@H](CCCNC(=N)CF)NC(=O)c2ccccc2C(=O)O)n1 | PADI2 | enzyme activity, inhibitor | – | – | kinact/KI | 2020 M⁻¹ s⁻¹ |
| CC(C)(C)/C=C1\CCn2c1nc(=O)c1c(Cl)cccc12 | SMARCA2 | thermal stability, DSF | – | 100 µM | ΔTm | -0.14 °C |
| CC(C)(C)n1nnc([C@H](CCCNC(=N)CF)NC(=O)c2ccc(-c3ccccc3)cc2)n1 | PADI2 | enzyme activity, inhibitor | – | – | kinact/KI | 189 M⁻¹ s⁻¹ |
| CC/C=C1\CCn2c1nc(=O)c1c(Cl)cccc12 | SMARCA2 | thermal stability, DSF | – | 100 µM | ΔTm | -1.47 °C |
| CC1(c2ccccc2)COCC(N)=N1 (centres unmarked) | Beta-secretase 1 (BACE1, Homo sapiens, UniProt P56817) | thermal stability, DSF | – | 2.1 mM, pH 5.4 | ΔTm | 2.78 °C |
| CCC(CC)CC1CCn2c1nc(=O)c1c(Cl)cccc12 (racemic) | SMARCA2 | thermal stability, DSF | – | 100 µM | ΔTm | 1.33 °C |
| Cc1cnc(Nc2ccc(OCCN3CCCC3)cc2)nc1Nc1cccc(S(=O)(=O)NC(C)(C)C)c1 | SMARCA2 | thermal stability, DSF | – | 10 µM | ΔTm | -0.09 °C |
